Laboratory results from ChEMBL document CHEMBL1777764, “Synthesis and evaluation of 1-(1H-indol-3-yl)ethanamine derivatives as new antibacterial agents” (Bioorg Med Chem, 2011).
≈ marks a conversion by molar mass, not a printed value.

Legend:
Staphylococcus aureus [1] = test: Antibacterial activity against Staphylococcus aureus ATCC 25923 after 18 hrs by broth microdilution method; type: functional
Method in brief: (§1)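 MIC by broth microdilution per ISO 20776-1:2006 and CLSI M07-A8. Inoculum 10^6 cfu/ml in Mueller-Hinton broth with compound serially diluted, final concentrations 2 to 128 ug/ml, duplicate rows, no-drug growth control. Incubation 18 h at 37 °C. MIC taken as lowest concentration giving complete inhibition of visible growth. Each compound tested at least twice.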

HCT-116 [2] = test: Cytotoxicity against human HCT116 cells at 1 uM; type: cell-based; conditions: hct-116, 1 µM
Staphylococcus aureus [3] = test: Antibacterial activity against Staphylococcus aureus ATCC 29213 after 18 hrs by broth microdilution method; type: functional; method in brief: as §1
Staphylococcus aureus [4] = test: Antibacterial activity against Staphylococcus aureus CIP 65.6 after 18 hrs by broth microdilution method; type: functional; method in brief: as §1
KB [5] = test: Cytotoxicity against human KB cells at 10 uM; type: cell-based
Staphylococcus aureus [6] = test: Antibacterial activity against Staphylococcus aureus ATCC 9144 after 18 hrs by broth microdilution method; type: functional; method in brief: as §1
Staphylococcus aureus [7] = test: Antibacterial activity against Staphylococcus aureus ATCC 6538 after 18 hrs by broth microdilution method; type: functional; method in brief: as §1
KB [8] = test: Cytotoxicity against human KB cells at 1 uM; type: cell-based
[9] = tested on: Staphylococcus epidermidis; test: Antibacterial activity against Staphylococcus epidermidis ATCC 12228 after 18 hrs by broth microdilution method; type: functional; method in brief: as §1
MRC5 [10] = test: Cytotoxicity against human MRC5 cells at 10 uM; type: cell-based; conditions: mrc5, 10 µM
Staphylococcus aureus [11] = test: Antibacterial activity against Staphylococcus aureus CIP 103428 after 18 hrs by broth microdilution method; type: functional; method in brief: as §1
[12] = tested on: Staphylococcus epidermidis; test: Antibacterial activity against Staphylococcus epidermidis CIP 103627 after 18 hrs by broth microdilution method; type: functional; method in brief: as §1
[13] = tested on: Staphylococcus epidermidis; test: Antibacterial activity against Staphylococcus epidermidis CIP 81.55 after 18 hrs by broth microdilution method; type: functional; method in brief: as §1
MRC5 [14] = test: Cytotoxicity against human MRC5 cells at 1 uM; type: cell-based; conditions: mrc5, 1 µM
HCT-116 [15] = test: Cytotoxicity against human HCT116 cells at 10 uM; type: cell-based; conditions: hct-116, 10 µM
Streptococcus pneumoniae [16] = test: Antibacterial activity against Streptococcus pneumoniae ATCC 49619 after 18 hrs by broth microdilution method; type: functional; conditions: ATCC 49619, 18 h
Method in brief: (§2)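 MIC by broth microdilution per ISO 20776-1:2006 and CLSI M07-A8. Inoculum 10^6 cfu/ml in Mueller-Hinton broth […]. Compound serially diluted, final 2 to 128 ug/ml, duplicate rows, no-drug growth control. Read after 18 h at 37 °C as lowest concentration fully inhibiting visible growth. At least two experiments.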

Staphylococcus aureus [17] = test: Antibacterial activity against vancomycin intermediate Staphylococcus aureus […] after 18 hrs by broth microdilution method; type: functional
Method in brief: (§3)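 Broth microdilution following ISO 20776-1:2006 and CLSI M07-A8, in Mueller-Hinton broth. Inoculum was 10^6 cfu/ml, with compound serial dilutions spanning 2 to 128 ug/ml and a compound-free growth control well. Plates were incubated 18 h at 37 °C. MIC was the lowest concentration giving complete inhibition of visible growth. Each compound was tested at least twice.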

Staphylococcus aureus [18] = test: Antibacterial activity against methicillin-resistant Staphylococcus aureus CIP 65.25 after 18 hrs by broth microdilution method; type: functional; method in brief: as §3
Staphylococcus aureus [19] = test: Antibacterial activity against methicillin-resistant Staphylococcus aureus ATCC 33592 after 18 hrs by broth microdilution method; type: functional; method in brief: as §3
Streptococcus pneumoniae [20] = test: Antibacterial activity against Streptococcus pneumoniae ATCC 6303 after 18 hrs by broth microdilution method; type: functional; conditions: ATCC 6303, 18 h; method in brief: as §2
Escherichia coli = test: Antibacterial activity against Escherichia coli ATCC 25922 after 18 hrs by broth microdilution method; type: functional; method in brief: as §3

| Compound | MIC (Staphylococcus aureus [1]; ATCC 25923, 18 h) | Activity (HCT-116 [2]) | MIC (Staphylococcus aureus [3]; ATCC 29213, 18 h) | MIC (Staphylococcus aureus [4]; CIP 65.6, 18 h) | Activity (KB [5]) | MIC (Staphylococcus aureus [6]; ATCC 9144, 18 h) | MIC (Staphylococcus aureus [7]; ATCC 6538, 18 h) | Activity (KB [8]) | MIC ([9]; ATCC 12228, 18 h) | Activity (MRC5 [10]) | MIC (Staphylococcus aureus [11]; CIP 103428, 18 h) | MIC ([12]; CIP 103627, 18 h) | MIC ([13]; CIP 81.55, 18 h) | Activity (MRC5 [14]) | Activity (HCT-116 [15]) | MIC (Streptococcus pneumoniae [16]) | MIC (Staphylococcus aureus [17]) | MIC (Staphylococcus aureus [18]; CIP 65.25, 18 h) | MIC (Staphylococcus aureus [19]; ATCC 33592, 18 h) | MIC (Streptococcus pneumoniae [20]) | other results |
| --- | --- | --- | --- | --- | --- | --- | --- | --- | --- | --- | --- | --- | --- | --- | --- | --- | --- | --- | --- | --- | --- |
| CC(C)CC(NO)c1c[nH]c2ccc(Cl)cc12 (configuration not stated) | 16 µg/mL (≈ 63.3 µM) | Non-toxic | 16 µg/mL (≈ 63.3 µM) | 16 µg/mL (≈ 63.3 µM) | Non-toxic | 16 µg/mL (≈ 63.3 µM) | 16 µg/mL (≈ 63.3 µM) | Non-toxic | 32 µg/mL (≈ 127 µM) | Non-toxic | 16 µg/mL (≈ 63.3 µM) | 32 µg/mL (≈ 127 µM) | 32 µg/mL (≈ 127 µM) | Non-toxic | Non-toxic | – | – | – | – | – | – |
| CC(C)CC(NO)c1c[nH]c2ccc(F)cc12 (configuration not stated) | 32 µg/mL (≈ 135 µM) | Non-toxic | 32 µg/mL (≈ 135 µM) | 32 µg/mL (≈ 135 µM) | Non-toxic | 32 µg/mL (≈ 135 µM) | 32 µg/mL (≈ 135 µM) | Non-toxic | 32 µg/mL (≈ 135 µM) | Non-toxic | 32 µg/mL (≈ 135 µM) | 32 µg/mL (≈ 135 µM) | 32 µg/mL (≈ 135 µM) | Non-toxic | Non-toxic | – | – | – | – | – | – |
| CC(C)(C)OC(=O)NCC(c1c[nH]c2ccc(Cl)cc12)N(O)Cc1ccccc1 (configuration not stated) | 16 µg/mL (≈ 38.5 µM) | Non-toxic | 16 µg/mL (≈ 38.5 µM) | 16 µg/mL (≈ 38.5 µM) | – | 16 µg/mL (≈ 38.5 µM) | 16 µg/mL (≈ 38.5 µM) | Non-toxic | 16 µg/mL (≈ 38.5 µM) | – | 16 µg/mL (≈ 38.5 µM) | 16 µg/mL (≈ 38.5 µM) | 16 µg/mL (≈ 38.5 µM) | Non-toxic | – | 64 µg/mL (≈ 154 µM) | 16 µg/mL (≈ 38.5 µM) | 16 µg/mL (≈ 38.5 µM) | 16 µg/mL (≈ 38.5 µM) | 64 µg/mL (≈ 154 µM) | – |
| CC(C)(C)OC(=O)NCC(c1c[nH]c2cc(Cl)ccc12)N(O)Cc1ccccc1 (configuration not stated) | 16 µg/mL (≈ 38.5 µM) | Non-toxic | 16 µg/mL (≈ 38.5 µM) | 16 µg/mL (≈ 38.5 µM) | – | 16 µg/mL (≈ 38.5 µM) | 16 µg/mL (≈ 38.5 µM) | Non-toxic | 16 µg/mL (≈ 38.5 µM) | – | 16 µg/mL (≈ 38.5 µM) | 16 µg/mL (≈ 38.5 µM) | 16 µg/mL (≈ 38.5 µM) | Non-toxic | – | > 128 µg/mL | 16 µg/mL (≈ 38.5 µM) | 16 µg/mL (≈ 38.5 µM) | 16 µg/mL (≈ 38.5 µM) | > 128 µg/mL | – |
| CC(C)(C)OC(=O)NCC(c1c[nH]c2ccc(Br)cc12)N(O)Cc1ccccc1 (configuration not stated) | 8 µg/mL (≈ 17.4 µM) | Non-toxic | 8 µg/mL (≈ 17.4 µM) | 8 µg/mL (≈ 17.4 µM) | Non-toxic | 8 µg/mL (≈ 17.4 µM) | 8 µg/mL (≈ 17.4 µM) | Non-toxic | 16 µg/mL (≈ 34.8 µM) | Non-toxic | 8 µg/mL (≈ 17.4 µM) | 16 µg/mL (≈ 34.8 µM) | 16 µg/mL (≈ 34.8 µM) | Non-toxic | Non-toxic | 128 µg/mL (≈ 278 µM) | 8 µg/mL (≈ 17.4 µM) | 16 µg/mL (≈ 34.8 µM) | 16 µg/mL (≈ 34.8 µM) | 128 µg/mL (≈ 278 µM) | – |
| CC(C)CC(c1c[nH]c2ccccc12)N(O)Cc1ccccc1 (configuration not stated) | 32 µg/mL (≈ 104 µM) | Non-toxic | 32 µg/mL (≈ 104 µM) | 32 µg/mL (≈ 104 µM) | Non-toxic | 32 µg/mL (≈ 104 µM) | 32 µg/mL (≈ 104 µM) | Non-toxic | 16 µg/mL (≈ 51.9 µM) | Non-toxic | 32 µg/mL (≈ 104 µM) | 16 µg/mL (≈ 51.9 µM) | 16 µg/mL (≈ 51.9 µM) | Non-toxic | Non-toxic | – | – | – | – | – | – |
| GENTAMICIN | – | – | – | – | – | – | – | – | – | – | – | – | – | – | – | – | > 64 µg/mL | – | – | – | MIC (Staphylococcus aureus [1]): 0.125 µg/mL; MIC (Staphylococcus aureus [18]): 0.25 µg/mL; MIC (Staphylococcus aureus [3]): 0.125 µg/mL; MIC (Staphylococcus aureus [4]): 0.125 µg/mL; MIC (Staphylococcus aureus [6]): 0.125 µg/mL; MIC (Staphylococcus aureus [19]): 0.25 µg/mL; MIC (Staphylococcus aureus [7]): 0.125 µg/mL; MIC [9]: 0.125 µg/mL; MIC (Staphylococcus aureus [11]): 0.125 µg/mL; MIC [12]: 0.125 µg/mL; MIC [13]: 0.125 µg/mL; MIC (Escherichia coli): 1 µg/mL |
